From ChEMBL document CHEMBL4325822, “Discovery of a tetrazolyl β-carboline with in vitro and in vivo osteoprotective activity under estrogen-deficient conditions” (Medchemcomm, 2018)
Activity calls are given as the source filed them. The calls are words filed in the database; no cut-off is given here.

Experiments:
[1] = Increase in OCN mRNA expression in Sprague-Dawley rat calvarial osteoblasts at 100 pM by RT-PCR method relative to control; format: functional, Calvarial osteoblast
Method in brief: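 Primary calvarial osteoblasts were lysed in TRIzol after treatment, and total RNA was extracted. Transcripts were quantified by real-time PCR using the comparative CT (ΔΔCT) method.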

Calvarial osteoblast = experiment: Induction of osteoblast proliferation in Sprague-Dawley rat calvarial osteoblasts at 0.000001 to 1 uM after 48 hrs BrdU incorporation assay; format: functional, cell-based
Method in brief: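 2 × 10³ cells/well in duplicate plates, one for cell number and one for BrdU. Cells treated 48 h in differentiation medium, then BrdU added for a further 24 h. Fixed cells get anti-BrdU (1 h RT), then peroxidase secondary (30 min), TMB (30 min, dark), stop, read at 450 nm. Result given as BrdU(+) osteoblasts, % of total.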

[2] = Antioxidant activity assessed as DPPH radical scavenging activity at 3.9 ug/ml after 30 mins by spectrophotometric method relative to control; format: functional
Method in brief: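 The compound was serially diluted from 1000 to 1.95 µg·ml⁻¹ and mixed 1:1 with DPPH in methanol. After 30 min at room temperature, absorbance was read at 517 nm. Scavenging (%) = [(Abc − Abs)/Abc] × 100, where Abc is DPPH without compound.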

[3] = Antioxidant activity assessed as SNP-induced nitric oxide free radical scavenging activity at 1000 ug/ml after 150 mins by Griess reagent based method relative to control; format: functional
Method in brief: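 Serial dilutions (1000 to 1.95 µg·ml⁻¹) were mixed with sodium nitroprusside (10 mM) and incubated 150 min. An equal volume of Griess reagent was added, and absorbance was read at 546 nm. Percentage scavenging was calculated relative to the control without compound.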

Rattus norvegicus [4] = experiment: Antiosteoporotic activity in Sprague-Dawley rat model of OVX-induced bone loss assessed as protection against microarchitectural deterioration by measuring trabecular number at 1 mg/kg, po via gavage for 12 weeks by microcomputed tomographic analysis (reference value: 0.56 +/- 0.06 /millimeter); format: functional
Method in brief: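 Adult female Sprague-Dawley rats were ovariectomized and left 12 weeks to become osteopenic. They then received 12 weeks of once-daily oral gavage (1% gum acacia vehicle) or subcutaneous estradiol, five days a week. Femurs were collected at sacrifice and scanned by micro-CT for BMD and trabecular microarchitecture. Ten rats per group; mean ± SEM.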

Rattus norvegicus [5] = experiment: Antiosteoporotic activity in Sprague-Dawley rat model of OVX-induced bone loss assessed as mineral apposition rate at 1 mg/kg, po via gavage for 12 weeks by microcomputed tomographic analysis (reference value: 0.169 +/- 0.004 umeter/day); format: functional
Method in brief: (§1)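 Female Sprague-Dawley rats, 10-12 weeks old, ten per group, were ovariectomized and left 12 weeks for osteopenia. They were then dosed once daily by oral gavage for 12 weeks in 1% gum acacia vehicle. The estradiol arm received 100 µg·kg⁻¹ subcutaneously five days a week. Tetracycline and calcein were given intraperitoneally at 20 mg·kg⁻¹ each. Femur cross-sections (50 µm) were imaged by fluorescence microscopy for MAR and BFR.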

Rattus norvegicus [6] = experiment: Antiosteoporotic activity in Sprague-Dawley rat model of OVX-induced bone loss assessed as bone formation rate at 1 mg/kg, po via gavage for 12 weeks by microcomputed tomographic analysis (reference value: 0.171 +/- 0.005 um3/um2/day); format: functional; method in brief: as §1
Rattus norvegicus [7] = experiment: Antiosteoporotic activity in Sprague-Dawley rat model of OVX-induced bone loss assessed as increase in mineralization at 1 to 5 mg/kg, po via gavage for 12 weeks measured 18 days post last dose by alizarin red-S staining based assay relative to control; format: functional
Method in brief: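 After 12 weeks of in vivo treatment of ovariectomized rats, femoral bone marrow was flushed. It was cultured 18 days in differentiation medium (10 nM dexamethasone, 10 mM β-glycerophosphate, 50 µg·mL⁻¹ ascorbic acid). Mineralized nodules were stained with alizarin red-S, and the stain was extracted for quantitation.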

Rattus norvegicus [8] = experiment: Antiosteoporotic activity in Sprague-Dawley rat model of OVX-induced bone loss assessed as increase in serum PINP level at 1 to 5 mg/kg, po via gavage for 12 weeks by ELISA; format: functional, organism-based
Method in brief: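 Ovariectomy model as above: 12 weeks of osteopenia, then 12 weeks of daily gavage or subcutaneous estradiol. Serum was separated at autopsy, and CTX and PINP were measured by ELISA kits.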

Rattus norvegicus [9] = experiment: Upregulation of type-1 collagen mRNA expression in femur bone of Sprague-Dawley rat model of OVX-induced bone loss at 1 to 5 mg/kg, po via gavage for 12 weeks by qPCR analysis; format: functional, organism-based
Method in brief: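 Ovariectomized female SD rats, osteopenic after 12 weeks, dosed orally once daily for 12 weeks (1.0 or 5.0 mg·kg⁻¹·day⁻¹, 1% gum acacia vehicle); sham and OVX vehicle groups included. Femurs collected at sacrifice for qRT-PCR, analysed by the ΔΔCT method.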

[10] = Hepatotoxicity in Sprague-Dawley rat model of OVX-induced bone loss assessed as morphological changes in liver at 1 to 5 mg/kg, po via gavage for 12 weeks by hematoxylin and eosin staining based assay; format: toxicity, organism-based; details: in vivo, 2016 h
Method in brief: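 Liver samples from ovariectomized rats after 12 weeks of treatment were dehydrated in isopropanol, cleared in xylene and paraffin-embedded. Transverse 5 µm sections were stained with hematoxylin and eosin and imaged.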

[11] = Toxicity in Sprague-Dawley rat model of OVX-induced bone loss assessed as uterine weight at 1 mg/kg, po via gavage for 12 weeks (reference value: 0.12 +/- 0.02 g); format: organism-based; details: in vivo, 2016 h
[12] = Toxicity in Sprague-Dawley rat model of OVX-induced bone loss assessed as total uterine area at 1 mg/kg, po via gavage for 12 weeks (reference value: 0.11 +/- 0.003 mm2); format: organism-based; details: in vivo, 2016 h
[13] = Toxicity in Sprague-Dawley rat model of OVX-induced bone loss assessed as luminal area at 1 mg/kg, po via gavage for 12 weeks (reference value: 0.01 +/- 0.0004 mm2); format: organism-based; details: in vivo, 2016 h
[14] = Toxicity in Sprague-Dawley rat model of OVX-induced bone loss assessed as uterine weight at 5 mg/kg, po via gavage for 12 weeks (reference value: 0.12 +/- 0.02 g); format: organism-based; details: in vivo, 2016 h

CCOC(=O)c1cc2c([nH]c3ccccc32)c(C(c2nnnn2C(C)(C)C)N2CCN(C)CC2)n1 (stereo not given)
fold change (FC) [1]: 1.8 - 4.6 | Activity (Calvarial osteoblast): Active | Activity [2]: 3.82% | Activity [3]: 19.3% | Activity (Rattus norvegicus [4]): 1.34 /millimeter | Activity (Rattus norvegicus [5]): 1.062 micrometer/day | Activity (Rattus norvegicus [6]): 1.032 um3/um2/day | fold change (FC) (Rattus norvegicus [7]): 1.4 - 1.5 | Activity (Rattus norvegicus [8]): Active | Activity (Rattus norvegicus [9]): Active | Activity [10]: Non-Toxic | Activity [11]: 0.13 g | Activity [12]: 0.14 mm2 | Activity [13]: 0.012 mm2 | Activity [14]: 0.12 g
